The list is not random: actives were taken first. Their share in the collection is about 3.8%.
MC4R antagonist: blocks human MC4R cAMP signaling; P32245; MC4R-expressing cells, MTII-stimulated cAMP, LANCE TR-FRET; inhibition, % at 6.5 µM; hit rate 0.48% among 360,000;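 active = inhibition above its plate's cutoff, the mean of tested wells on that plate plus 3 SD, cut at about 29% in these data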;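 also: 0% = Melanotan II alone and 100% = Melanotan II plus saturating MCL0020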
Target sequence (P32245 whole entry, looked up): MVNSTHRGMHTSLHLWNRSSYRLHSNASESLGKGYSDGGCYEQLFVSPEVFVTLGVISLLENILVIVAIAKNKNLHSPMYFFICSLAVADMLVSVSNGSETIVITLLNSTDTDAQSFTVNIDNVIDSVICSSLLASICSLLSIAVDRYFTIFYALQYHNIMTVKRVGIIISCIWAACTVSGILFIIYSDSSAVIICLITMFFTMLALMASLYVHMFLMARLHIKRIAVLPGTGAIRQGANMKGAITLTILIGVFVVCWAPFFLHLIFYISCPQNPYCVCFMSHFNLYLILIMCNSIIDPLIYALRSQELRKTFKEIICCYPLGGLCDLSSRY
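material = U2OS cells stably expressing human melanocortin 4 receptor (MC4R) | also added = Melanotan II challenge | dosing = single nominal compound dose of 6.5 µM | detection = TR-FRET with Eu-cAMP and labeled anti-cAMP, 671 nm | replication = singlicate | timing = compound 30 min, challenge 1 h, detection 1 h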
MC4R barr agon: human MC4R agonism via beta-arrestin. P32245. activation, % at 8.9 µM. AID 540308. hit rate 0.98% among 360,000. U2OS MC4R beta-arrestin complementation, luminescence; percent of melanotan II response, DMSO zero;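 active = activation above a per-plate cutoff, the mean activation of sample wells on that plate plus 3 SD, cut at about 8% in these data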
Beta apoptosis: beta cell apoptosis inhibition. INS-1E cytokine-induced death, ATP luminescence, 48 h; percent of positive-control rescue, neutral wells zero. protection from apoptosis, % (concentration not given with the values). hit rate 0.8% among 300,000. AID 435005;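 active = Every replicate reaches about 75%, or at least half do and their mean reaches it too, limit read from the data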;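 also: 0% = cytokine-treated negative control wells and 100% = positive control rescue; higher means more ATP so stronger rescue from cytokine killing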
CSC inhib: cancer stem cell inhibition | cancer stem cell-like cells viability, luminescence | inhibition, % at 7.5 µM | hit rate 1.1% among 300,000; in the data active = inhibition above about 75%; tested in HMLE shEcad cells
TMEM16A act: activators or potentiators of mouse TMEM16A chloride channel. hit rate 0.3% among 340,000. B-score at 10 µM. HEK293 TMEM16A/YFP-H148Q/I152L, iodide quench fluorescence; stronger effect = lower value. Q8BHY3;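 active = fluorescence-ratio B-score plate-corrected deviation score at least 3 library SD below zero, with starting fluorescence score within 5 deviations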;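 also: channel opened by trigger with iodide after compound preincubation; score built on the fluorescence ratio of max minus min over baseline; more negative score means more quench and so TMEM16A activation or potentiation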
TMEM16A inh: inhibitors of mouse TMEM16A calcium-activated chloride channel; Q8BHY3; HEK293 TMEM16A/YFP iodide influx fluorescence, ionomycin; normalized B-score (activity score, 25-100; higher = stronger inhibition) at 10 µM; hit rate 1.2% among 310,000;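 active = ratio plate-corrected score three or more library SD toward inhibition, starting fluorescence score within five deviations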;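 also: score derived from kinetic fluorescence span divided by baseline fluorescence per well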
MC4R barr ag: human MC4R beta-arrestin agonism confirmation | shares compounds with MC4R barr agon | U2OS MC4R beta-arrestin recruitment, luminescence; scaled DMSO 0%, Melanotan II 100% | activation, % at 8.9 µM | hit rate 31% among 2,400 | AID 602192;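 active = mean activation across replicates above the hit cutoff set in the earlier primary screen, cut at about 8% in these data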
MOR-DOR barr ag: OPRM1-OPRD1 heterodimer agonism counter-screen | shares compounds with MC4R barr agon | U2OS PathHunter beta-arrestin, beta-gal luminescence; percent of deltorphin B response, DMSO zero | activation, % at 9.2 µM | hit rate 5.8% among 2,400;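 active = mean activation across replicates exceeds the hit threshold derived in the earlier primary screen, cut at about 18% in these data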;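 also: 100% = deltorphin B at 0.9 µM final and 0% = DMSO alone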
* hit, by the source's call; i = inactive; · = not tested or not shown.

SMILES	MC4R antagonist	MC4R barr agon	Beta apoptosis	CSC inhib	TMEM16A act	TMEM16A inh	MC4R barr ag	MOR-DOR barr ag
Cc1ccc(OCC(=O)NC(=S)Nc2cccc(NC(=O)c3ccccc3Cl)c2)cc1	1	15*	-2	1	i	i	6	4
CCOC(=O)c1c(NC(=O)c2nn(CC)cc2Br)sc(C)c1C	6	-1	9	16	i	i	·	·
N/C(=N\O)c1ccc(Cl)cc1Cl	-11	0	3	3	i	i	·	·
C=CCc1cc(/C=N/NC(=O)CSc2nnc(CCCc3ccc(OC)cc3)o2)cc(OC)c1O	14	33*	1	-5	i	i	5	3
COc1ccccc1-c1cc(NC=O)c2ncc(-c3cccc(C(C)=O)c3)n2c1	-43	9.9*	·	·	·	·	14*	4
O=C(COc1ccc(Cl)cc1Cl)NC(=O)c1ccccc1	-8	10*	1	·	i	i	1	7
C=C(C)Cc1c(C)c(C#N)c2[nH]c3ccccc3n2c1=O	0	0	32	10	i	i	·	·
CCOc1ccc2nc(SCC(=O)NCc3ccc(S(N)(=O)=O)cc3)[nH]c2c1	-3	1	-2	-13	i	i	·	·
C[C@@H]1CCCCO[C@H](CN(C)C(=O)Nc2ccc(C(F)(F)F)cc2)[C@@H](C)CN([C@H](C)CO)C(=O)c2cc(NC(=O)c3ccncc3)ccc2O1	2	0	·	·	·	·	·	·
O=C(NCc1ccco1)/C(=C/c1ccc(C(F)(F)F)cc1)c1nc2ccccc2[nH]1	18	3	-5	38	i	i	·	·
CCc1cccc(NC(=O)Cn2c(=O)c3cccn3c3ccccc32)c1	-3	11*	-8	-4	i	i	5	8
COc1cc(C#Cc2ccc3cc(CCO)oc(=O)c3c2)cc(OC)c1	-12	0	2	·	i	·	·	·
O=[N+]([O-])c1ccc(C=NNc2ccccc2)cc1	-2	0	·	·	i	·	·	·
Cc1ccc(S(=O)(=O)N2CCN(S(=O)(=O)N3CCC(C)CC3)CC2)cc1C	-2	10*	5	-9	i	i	4	3
Cc1cc(C)n2cc(COc3ccc4ccccc4c3)nc2n1	4	-1	-1	-1	i	i	·	·
COc1cccc(C(=O)NCc2ccc(-c3nc4ccccc4s3)cc2)c1	0	30*	-6	6	i	i	2	4
Cc1c(Cl)cccc1N=c1c([N+](=O)[O-])nn(-c2ccccc2)n1O	14	24*	4	0	i	i	3	9
NC(CO)c1csc(Nc2ccc(C(F)(F)F)cn2)n1 (centres undefined)	0	-2	·	·	·	·	·	·
Cc1ccc(C)c(N(CC(=O)NC2CCCC2)C(=O)c2cc3cc4cccc(C)c4nc3s2)c1	12	-1	3	-2	i	i	·	·
Cc1ccc(Cl)cc1N1CCN(Cc2nc3c(c(=O)[nH]c(=O)n3C)n2CCc2ccccc2)CC1	8	-1	29	5	i	i	·	·
CC(=O)c1ccc(NC(=O)COC(=O)c2ccccc2Nc2ccccc2)cc1	4	10*	1	-3	i	i	4	6
Cc1ccc(O)c(C(=O)/C=C/c2ccc3c(c2)OCCCO3)c1	-3	23*	-3	57	i	i	24*	5
O=C(CSc1nc2ccccc2s1)Nc1ccc2c(c1)oc1ccccc12	4	17*	4	10	i	i	5	4
CCOC(=O)CCn1nc(-c2ccc(Cl)cc2)cc1N	4	-1	3	14	i	i	·	·
O=C1CC(NC(=O)C(F)(F)F)=NN1c1ccccc1	4	-2	-10	3	i	i	·	·
